The text below walks through data of ChEMBL document CHEMBL1152221, “Synthesis and activity of substituted carbamates as potentiators of the alpha4beta2 nicotinic acetylcholine receptor” (Bioorg Med Chem Lett, 2008).

Data set [1] deals with T1, Neuronal acetylcholine receptor; alpha4/beta2 (Homo sapiens) (UniProt P17787+P43681). Nature of the data set: Activity at human alpha4beta2 nAChR assessed as potentiation of nicotine-induced response by fluorescent Ca2+ flux assay. (In general: Calcium flux is commonly read through the fluorescence of an indicator in the cells.)
Data set [2] addresses T1, Neuronal acetylcholine receptor; alpha4/beta2 (Homo sapiens). Nature of the data set: Activity at human alpha4beta2 nAChR assessed as potentiation of nicotine-induced response by fluorescent Ca2+ flux assay relative to nicotine.
Data set [3] is described as follows: Clearance in Sprague-Dawley rat. It counts as ADME, organism-based. Conditions: in vivo.
Data set [4] has as its target Neuronal acetylcholine receptor; alpha4/beta2 (Rattus norvegicus) (UniProt P09483+P12390). Description: Displacement of [3H]cystisine from alpha4beta2 nAChR in rat cerebral cortical membrane at >=30 uM. It counts as cell membranes.
The target of data set [5] is Neuronal acetylcholine receptor; alpha3/beta2 (Homo sapiens) (UniProt P17787+P32297). Nature of the data set: Activity at human alpha3beta2 nAChR expressed in Xenopus oocytes assessed as potentiation of acetylcholine-induced response by patch-clamp electrophysiology. It counts as cell-based. To be noted: Oocyte. Background: The patch-clamp technique gives a direct electrical read-out from membranes.

The target of data set [6] is Neuronal acetylcholine receptor; alpha3/beta4 (Homo sapiens) (UniProt P30926+P32297). Description: Activity at human alpha3beta4 nAChR expressed in Xenopus oocytes assessed as potentiation of acetylcholine-induced response by patch-clamp electrophysiology. It counts as cell-based. To be noted: Oocyte.
The subject of data set [7] is LLC-PK1. Nature of the data set: Efflux ratio of permeability from […] in human MDR1 transfected pig LLC-PK1 cells at 5 uM after 2 hrs. To be noted: llc-pk1, 2 h. It counts as ADME, cell-based, Sus scrofa. In short, it runs like this: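 MDR1-LLC-PK1 cells were seeded at 200,000 cells/well on membrane filters. Transport was run manually on day 5 after plating, in both A-to-B and B-to-A directions, in the presence of 0.1% bovine serum albumin.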

Data set [8] is described as follows: Ratio of drug level in brain to plasma in Sprague-Dawley rat. It counts as ADME, organism-based. Conditions: brain and plasma.
The nature of data set [9]: Metabolic stability in rat liver microsomes. It counts as ADME, Microsome. Conditions: read-out: Stability.
The nature of data set [10]: Metabolic stability in human liver microsomes. It counts as ADME, Microsome. To be noted: read-out: Stability. On the technique in general: Liver microsomes are vesicles of endoplasmic reticulum, rich in cytochrome P450 enzymes.

Calls of active or inactive are those of the source. The calls are words filed in the database; no cut-off is given here.

In the case of `CC[C@H](Cn1nc(C(C)C)cc1C(C)C)OC(=O)Nc1ccc(F)cc1F`, the EC12 in data set [1] worked out at 0.38 µM. Further, the Efficacy in data set [2] is 83%.

Turning to `CC(C)c1cc(C(C)C)n(C[C@H](OC(=O)Nc2ccc(Cl)cc2)C(C)C)n1`, the EC12 in data set [1] was 0.33 µM. Further, the Efficacy in data set [2] worked out at 91%.

With `CC(C)[C@H](Cn1nc(C(F)(F)F)cc1-c1ccccc1)OC(=O)Nc1ccc(F)cc1F`, in data set [1], the EC12 is 2.4 µM. In [2], the Efficacy worked out at 10%.

As for `CC(C)c1cc(C(C)C)n(CC(OC(=O)Nc2ccc(F)cc2F)C(C)(C)C)n1` (racemic), the EC12 in [1] was found to be 3.7 µM. For the same compound, in [2], the Efficacy came out at 11%.

As for `CC[C@H](Cn1nc(C(F)(F)F)cc1C1CC1)OC(=O)Nc1ccc(F)cc1F`, in data set [1], the EC12 was 0.7 µM. Further, the Efficacy in [2] was 54%.

Turning to `Cc1cccc(NC(=O)O[C@@H](Cn2nc(C(C)C)cc2C(C)C)C(C)C)c1`, in data set [1], the EC12 was 0.9 µM. In addition, in [2], the Efficacy worked out at 25%.

In data set [3], `CCOc1ccc(NC(=O)O[C@@H](Cn2nc(C(C)C)cc2C(C)C)C(C)C)cc1` had a clearance of 30 mL/min/kg. The result in [4] was inactive. Besides, the EC12 in [1] is 0.11 µM. Besides, the Efficacy in data set [2] is 100%.

As to `CCc1cc(C(F)(F)F)nn1C[C@H](OC(=O)Nc1ccc(F)cc1F)C(C)C`, the EC12 in data set [1] came out at 0.21 µM. The Efficacy in data set [2] turned out to be 50%.

Turning to `CC(C)c1cc(C(C)C)n([C@@H]2CCC[C@H]2OC(=O)Nc2ccc(F)cc2F)n1`, in [1], the EC12 stood at 0.25 µM. For the same compound, the Efficacy in data set [2] turned out to be 73%.

For the compound `CC[C@H](Cn1nc(C(F)(F)F)cc1C1CCNCC1)OC(=O)Nc1ccc(F)cc1F`, in data set [1], the EC12 is greater than 100 µM. The Efficacy in data set [2] is -3%.

Turning to `CC(C)c1cc(C(C)C)n(C[C@H](NC(=O)Nc2ccc(F)cc2F)C(C)C)n1`, the EC12 in data set [5] is greater than 100 µM; in [6], greater than 100 µM; in data set [1] it was 0.31 µM. In [7], the Ratio was determined as 1.1. The Kp in [8] came out at 1. The clearance in [3] is 50 mL/min/kg. Further, the Efficacy in [2] came to 25%.

For `CC[C@H](Cn1nc(C(F)(F)F)cc1C1CCCCC1)OC(=O)Nc1ccc(F)cc1F`, in data set [1], the EC12 is 0.38 µM. Moreover, the Efficacy in data set [2] is 88%.

Consider `Cc1ccc(NC(=O)O[C@@H](Cn2nc(C(C)C)cc2C(C)C)C(C)C)cc1`, for which the EC12 in [1] came to 0.13 µM. The Efficacy in [2] is 59%.

Regarding `CC(C)[C@H](Cn1nc(C(F)(F)F)cc1C(F)(F)F)OC(=O)Nc1ccc(F)cc1F`, in data set [1], the EC12 was found to be 3.9 µM. Besides, the Efficacy in [2] is 16%.

For the compound `CC(C)c1cc(C(C)C)n(C[C@H](OC(=O)Nc2ccc(F)cc2F)C(C)C)n1`, the EC12 was greater than 100 µM in [5], greater than 100 µM in [6] and 0.25 µM in data set [1]. The Ratio in [7] is reported as 1.1. Further, the Kp in data set [8] was determined as 1. In data set [3], this compound had a clearance of 81.7 mL/min/kg. Moreover, the microsomal CLint in data set [9] is greater than 399 µL/min/mg; in [10] it was 644 µL/min/mg. In addition, in data set [2], the Efficacy is 76%.

For the compound `CC(C)c1cc(C(C)C)n(C[C@H](OC(=O)Nc2ccc(Oc3ccccc3)cc2)C(C)C)n1`, in data set [1], the EC12 turned out to be 0.34 µM. The Efficacy in data set [2] came out at 89%.

`CC[C@H](Cn1nc(C(F)(F)F)cc1C1CCCO1)OC(=O)Nc1ccc(F)cc1F` (some centres not stated): in data set [1], the EC12 is greater than 100 µM. Moreover, the Efficacy in data set [2] came out at 3%.

For the compound `CC(C)c1cc(C(C)C)n([C@H](C)[C@@H](C)OC(=O)Nc2ccc(F)cc2F)n1` (racemic), the EC12 in data set [1] amounted to 1.3 µM. Moreover, in data set [2], the Efficacy stood at 12%.

With `Cc1ccccc1NC(=O)O[C@@H](Cn1nc(C(C)C)cc1C(C)C)C(C)C`, in [1], the EC12 is greater than 100 µM. For the same compound, the Efficacy in [2] was found to be 9%.

With `CC(C)[C@H](Cn1nccc1C(F)(F)F)OC(=O)Nc1ccc(F)cc1F`, in data set [1], the EC12 came to 2.1 µM. In data set [2], the Efficacy is 30%.

On to `CC(C)c1cc(C(C)C)n(C[C@@H](NC(=O)Nc2ccc(F)cc2F)C(C)C)n1`, for which, in data set [1], the EC12 was greater than 10 µM. Moreover, the Efficacy in [2] was determined as 19%.

Take `COc1ccc(NC(=O)O[C@@H](Cn2nc(C(C)C)cc2C(C)C)C(C)C)cc1`: the EC12 in data set [1] came out at 0.14 µM. In addition, the Efficacy in [2] is 77%.

Take `CC(C)[C@H](Cn1cccn1)OC(=O)Nc1ccc(F)cc1F`: in [1], the EC12 was greater than 50 µM. For the same compound, the Efficacy in data set [2] turned out to be 6%.

Take `CC[C@H](Cn1nc(C(F)(F)F)cc1C1=CCCC1)OC(=O)Nc1ccc(F)cc1F`: in data set [1], the EC12 was 0.46 µM. Also, the Efficacy in [2] amounted to 20%.

On to `CC(C)c1cc(C(C)C)n(CC(OC(=O)Nc2ccsc2)C(C)C)n1` (racemic), for which the EC12 in data set [1] came to 0.7 µM. Besides, the Efficacy in data set [2] was 12%.

Consider `CC(C)c1cc(C(C)C)n(C[C@H](OC(=O)NC2CCCCC2)C(C)C)n1`, for which the EC12 in data set [1] is 2.7 µM. Besides, in [2], the Efficacy was determined as 13%.

With `CC(C)c1cc(C(C)C)n([C@@H](C)[C@@H](C)OC(=O)Nc2ccc(F)cc2F)n1` (racemic), the EC12 in data set [1] was greater than 100 µM. The Efficacy in [2] amounted to 10%.

`CC[C@H](Cn1nc(C(F)(F)F)cc1C1CCCC1)OC(=O)Nc1ccc(F)cc1F`: in [3], the clearance was 70.5 mL/min/kg. Besides, the EC12 in data set [1] amounted to 0.57 µM. Besides, the Efficacy in data set [2] worked out at 95%.

As to `CC[C@H](Cn1nc(C)cc1C)OC(=O)Nc1ccc(F)cc1F`, the EC12 in [1] worked out at 1.18 µM. Further, the Efficacy in [2] stood at 15%.

With `CC(C)c1cc(C(C)C)n(C[C@@H](OC(=O)Nc2ccc(F)cc2F)C(C)C)n1`, in data set [1], the EC12 was greater than 50 µM. Further, the Efficacy in [2] stood at 9%.

For `CC(C)c1cc(C(C)C)n(C[C@H](OC(=O)Nc2ccncc2)C(C)C)n1`, in [1], the EC12 was greater than 100 µM. In addition, the Efficacy in [2] came out at 7%.

`CC(C)c1cc(C(C)C)n(C[C@@H](C)OC(=O)Nc2ccc(F)cc2F)n1`: in data set [1], the EC12 stood at 0.7 µM. Further, in [2], the Efficacy was determined as 15%.

In the case of `CC[C@H](Cn1ccc(C(F)(F)F)n1)OC(=O)Nc1ccc(F)cc1F`, the EC12 in data set [1] was 0.89 µM. Moreover, the Efficacy in data set [2] is 15%.

As for `CC(C)c1cc(C(C)C)n(C[C@H](OC(=O)Nc2ccc(C(F)(F)F)cc2)C(C)C)n1`, the EC12 in data set [1] amounted to 0.4 µM. Besides, in data set [2], the Efficacy was 106%.

Take `CC(C)c1cc(C(C)C)n(CC(OC(=O)Nc2ccccc2)C(C)C)n1` (racemic): the EC12 in [1] came to 0.38 µM. Also, in [2], the Efficacy was determined as 18%.

Turning to `CCCOc1ccc(NC(=O)O[C@@H](Cn2nc(C(C)C)cc2C(C)C)C(C)C)cc1`, the EC12 in data set [1] came to 0.33 µM. The Efficacy in [2] stood at 107%.

The term clearance denotes the volume of plasma or blood freed of the substance per unit of time. Broadly, the Kp is tissue or fluid exposure divided by exposure in the circulation.
